Measurements as given in ChEMBL document CHEMBL1154688, “Selective Kv1.5 blockers: development of (R)-1-(methylsulfonylamino)-3-[2-(4-methoxyphenyl)ethyl]-4-(4-methoxyphenyl)-2-imidazolidinone (KVI-020/WYE-160020) as a potential treatment for atrial arrhythmia” (J Med Chem, 2009).
Values after ≈ are worked out from the molar mass of the structure shown.

Assays:
CYP3A4 = CYP3A4 (Homo sapiens, UniProt P08684); assay: Inhibition of CYP3A4 at 3 uM by fluorescent method; type: ADME
Procedure, shortened: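 CYP3A4 inhibition measured by a fluorescent method.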

[1] = Aqueous solubility at pH 7.4 by direct UV method; type: physicochemical; details: aqueous medium
Procedure, shortened: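 Solubility measured in pH 7.4 buffer with direct UV read-out.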

[2] = target: Potassium voltage-gated channel subfamily A member 5 (Homo sapiens, UniProt P22460); assay: Inhibition of human Kv1.5 expressed in CHO cells by patch-clamp technique; type: cell-based
Sequence of Potassium voltage-gated channel subfamily A member 5 (P22460 whole entry): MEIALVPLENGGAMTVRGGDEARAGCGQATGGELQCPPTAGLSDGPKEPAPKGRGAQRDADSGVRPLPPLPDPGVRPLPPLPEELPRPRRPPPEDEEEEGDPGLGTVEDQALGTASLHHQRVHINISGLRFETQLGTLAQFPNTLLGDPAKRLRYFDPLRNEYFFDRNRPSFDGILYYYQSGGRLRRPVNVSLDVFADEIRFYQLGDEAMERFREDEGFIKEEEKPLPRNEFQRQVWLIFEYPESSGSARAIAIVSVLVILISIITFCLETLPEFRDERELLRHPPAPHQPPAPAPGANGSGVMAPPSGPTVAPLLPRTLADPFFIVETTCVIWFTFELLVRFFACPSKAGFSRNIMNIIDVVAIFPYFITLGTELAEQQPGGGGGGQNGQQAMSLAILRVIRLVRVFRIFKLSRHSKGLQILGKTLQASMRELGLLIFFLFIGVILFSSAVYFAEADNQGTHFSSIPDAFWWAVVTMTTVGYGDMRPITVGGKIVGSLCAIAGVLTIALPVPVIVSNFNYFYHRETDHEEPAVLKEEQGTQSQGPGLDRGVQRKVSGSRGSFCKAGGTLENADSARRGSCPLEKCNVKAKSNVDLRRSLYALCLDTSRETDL
Procedure, shortened: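 Human Kv1.5 stably expressed in CHO cells. IC50 was determined by automated patch clamp on the IonWorks platform.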

[3] = Metabolic stability in human liver microsomes assessed as half life; type: ADME, Microsome
Procedure, shortened: (§1)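 Test compound at 1 μM incubated with 1 mg/mL male beagle dog or male human liver microsomal protein. Half-life was determined from compound loss.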

[4] = target: Voltage-gated inwardly rectifying potassium channel KCNH2 (Homo sapiens, UniProt Q12809); assay: Inhibition of human ERG by patch-clamp technique
Sequence of Voltage-gated inwardly rectifying potassium channel KCNH2 (Q12809 whole entry): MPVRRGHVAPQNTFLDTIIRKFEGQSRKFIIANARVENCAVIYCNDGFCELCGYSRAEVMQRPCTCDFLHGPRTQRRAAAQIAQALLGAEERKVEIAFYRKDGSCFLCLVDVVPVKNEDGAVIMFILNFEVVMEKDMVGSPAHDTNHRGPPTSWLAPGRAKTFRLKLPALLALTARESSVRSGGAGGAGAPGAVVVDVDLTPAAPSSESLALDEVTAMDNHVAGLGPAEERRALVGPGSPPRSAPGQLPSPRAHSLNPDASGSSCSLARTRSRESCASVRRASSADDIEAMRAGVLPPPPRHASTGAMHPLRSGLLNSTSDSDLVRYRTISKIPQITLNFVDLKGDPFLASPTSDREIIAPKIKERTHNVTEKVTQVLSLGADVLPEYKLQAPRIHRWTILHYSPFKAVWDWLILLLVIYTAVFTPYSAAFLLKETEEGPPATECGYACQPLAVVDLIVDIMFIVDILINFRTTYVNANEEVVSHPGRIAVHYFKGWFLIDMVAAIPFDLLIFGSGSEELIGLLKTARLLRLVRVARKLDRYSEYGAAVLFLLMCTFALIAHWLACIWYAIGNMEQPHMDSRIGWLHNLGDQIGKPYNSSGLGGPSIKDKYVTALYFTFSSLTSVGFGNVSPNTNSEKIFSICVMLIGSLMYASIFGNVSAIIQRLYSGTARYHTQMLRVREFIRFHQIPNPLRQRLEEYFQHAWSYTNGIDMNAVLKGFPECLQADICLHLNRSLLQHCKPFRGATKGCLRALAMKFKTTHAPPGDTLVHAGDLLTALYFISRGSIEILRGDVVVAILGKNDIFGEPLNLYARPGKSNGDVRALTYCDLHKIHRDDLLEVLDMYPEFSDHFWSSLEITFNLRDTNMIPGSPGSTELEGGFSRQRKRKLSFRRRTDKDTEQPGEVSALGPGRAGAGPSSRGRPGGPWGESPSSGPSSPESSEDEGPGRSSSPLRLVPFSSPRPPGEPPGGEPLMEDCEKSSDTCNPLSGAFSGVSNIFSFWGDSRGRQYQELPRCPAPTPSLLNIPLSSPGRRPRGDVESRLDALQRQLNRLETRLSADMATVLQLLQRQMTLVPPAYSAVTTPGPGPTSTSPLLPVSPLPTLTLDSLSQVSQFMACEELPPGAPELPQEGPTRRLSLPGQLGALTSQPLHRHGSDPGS

[5] = Permeability from basolateral to apical side in human Caco-2 cells at pH 7.4; type: ADME, cell-based; details: Caco-2, pH 7.4, read-out: permeability
Procedure, shortened: (§2)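 Caco-2 monolayers at pH 7.4. Bidirectional transport was measured from apical to basolateral and from basolateral to apical. Apparent permeability was reported in cm/s.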

[6] = AUC in Beagle dog at 3 mg/kg, po; type: ADME, organism-based, Canis lupus familiaris; design: dose 3 mg/kg, route oral; details: plasma
Procedure, shortened: (§3)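 Male beagles dosed orally at 3 mg/kg. Cmax, Tmax, half-life and AUC were taken from plasma levels.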

Canis familiaris [7] = species on record: Canis familiaris; assay: Antiarrhythmic activity in Beagle dog prolongation of atrial effective refractory period at steady state plasma concentrations of 23 uM; type: functional, Canis lupus familiaris, Heart
Canis familiaris [8] = assay: Antiarrhythmic activity in Beagle dog atrial/ventricular tachypacing model assessed as decrease in atrial fibrillation at 3 mg/kg, po after 5 to 10 mins; type: functional, Canis lupus familiaris, Heart; design: scale not given: the % may be the effect or the level left
[9] = Plasma clearance in Beagle dog at 3 mg/kg, iv; type: ADME, organism-based, Canis lupus familiaris; design: dose 3 mg/kg, route intravenous
Procedure, shortened: (§4)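 Male beagles; single 30 min intravenous infusion at 3 mg/kg. Plasma clearance, steady-state volume of distribution, elimination half-life and AUC were derived from the plasma concentration–time profile.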

[10] = target: T1, A-type voltage-gated potassium channel KCND3 (Homo sapiens, UniProt Q9UK17); assay: Inhibition of Kv4.3 expressed in CHO cells by patch-clamp technique; type: cell-based
T1 sequence (Q9UK17 whole entry): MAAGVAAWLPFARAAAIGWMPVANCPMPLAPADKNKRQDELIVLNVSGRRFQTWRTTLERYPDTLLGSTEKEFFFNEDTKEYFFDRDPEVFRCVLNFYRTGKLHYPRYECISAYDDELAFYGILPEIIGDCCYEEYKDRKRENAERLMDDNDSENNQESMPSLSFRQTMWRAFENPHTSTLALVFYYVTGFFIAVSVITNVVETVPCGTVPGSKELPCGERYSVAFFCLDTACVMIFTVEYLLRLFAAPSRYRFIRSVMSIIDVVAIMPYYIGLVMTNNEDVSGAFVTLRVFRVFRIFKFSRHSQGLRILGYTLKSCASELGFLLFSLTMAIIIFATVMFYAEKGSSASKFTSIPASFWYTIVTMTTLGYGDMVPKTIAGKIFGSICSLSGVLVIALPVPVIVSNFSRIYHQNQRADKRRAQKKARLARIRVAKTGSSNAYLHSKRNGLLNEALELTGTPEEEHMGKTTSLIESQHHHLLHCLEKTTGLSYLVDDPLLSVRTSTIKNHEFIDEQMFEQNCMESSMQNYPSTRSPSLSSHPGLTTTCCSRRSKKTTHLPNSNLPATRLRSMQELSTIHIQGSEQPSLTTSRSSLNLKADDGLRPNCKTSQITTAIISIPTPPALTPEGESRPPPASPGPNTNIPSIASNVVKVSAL
Procedure, shortened: (§5)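 Electrophysiology IC50 measured in stably transfected cell lines: CHO for Nav1.5, Kv1.1, Kv1.3 and Kv4.3, and HEK for Cav1.3 and Cav1.2.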

[11] = Permeability from apical to basolateral side in human Caco-2 cells at pH 7.4; type: ADME, cell-based; details: Caco-2, pH 7.4, read-out: permeability; procedure, shortened: as §2
[12] = Oral bioavailability in Beagle dog at 3 mg/kg; type: ADME, organism-based, Canis lupus familiaris; details: in vivo; procedure, shortened: as §3
Cytochrome P450 2D6 = Cytochrome P450 2D6 (Homo sapiens, UniProt P10635); assay: Inhibition of CYP2D6 in human liver microsomes; type: ADME, Microsome
Sequence of Cytochrome P450 2D6 (P10635 whole entry): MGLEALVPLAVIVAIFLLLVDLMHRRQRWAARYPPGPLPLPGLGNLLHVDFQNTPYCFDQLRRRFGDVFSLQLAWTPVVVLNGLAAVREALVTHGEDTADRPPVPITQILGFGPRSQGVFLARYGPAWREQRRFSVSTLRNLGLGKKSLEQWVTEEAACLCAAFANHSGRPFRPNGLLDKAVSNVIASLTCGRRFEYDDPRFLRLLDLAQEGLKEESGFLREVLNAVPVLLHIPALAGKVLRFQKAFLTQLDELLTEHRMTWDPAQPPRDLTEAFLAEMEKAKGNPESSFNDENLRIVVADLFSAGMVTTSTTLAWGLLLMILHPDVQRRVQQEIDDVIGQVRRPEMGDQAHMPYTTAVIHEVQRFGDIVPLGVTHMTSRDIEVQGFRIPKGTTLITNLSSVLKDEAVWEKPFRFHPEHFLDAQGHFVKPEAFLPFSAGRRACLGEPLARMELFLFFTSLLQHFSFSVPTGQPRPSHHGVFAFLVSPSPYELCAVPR
Procedure, shortened: (§6)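 Reversible inhibition assayed in human liver microsomes at 0.2 mg/mL protein with probe substrates. CYP3A4 used 2.5 μM midazolam and, separately, 50 μM testosterone. CYP2D6 used 10 μM bufuralol. CYP2C9 used 10 μM diclofenac. IC50 was determined.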

[13] = Protein binding in Beagle dog plasma by equilibrium dialysis; type: ADME, cell-free, Canis lupus familiaris; details: read-out: PPB (converted)
Procedure, shortened: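 Tritium-labelled compound at 500 ng/mL in male beagle dog or male human plasma. Bound fraction was determined by equilibrium dialysis.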

[14] = Volume of distribution at steady state in Beagle dog at 3 mg/kg, iv; type: ADME, organism-based, Canis lupus familiaris; design: dose 3 mg/kg, route intravenous; details: in vivo, read-out: Vdss; procedure, shortened: as §4
[15] = Half life in Beagle dog at 3 mg/kg, po; type: ADME, organism-based, Canis lupus familiaris; design: dose 3 mg/kg, route oral; details: in vivo; procedure, shortened: as §3
[16] = Tmax in Beagle dog at 3 mg/kg, po; type: ADME, organism-based, Canis lupus familiaris; design: dose 3 mg/kg, route oral; details: in vivo; procedure, shortened: as §3
Canis familiaris [17] = assay: Plasma concentration in Beagle dog at 6.3 mg/kg, iv; type: ADME, organism-based, Canis lupus familiaris; design: dose 6.3 mg/kg, route intravenous; details: in vivo
[18] = Metabolic stability in Beagle dog liver microsomes assessed as half life; type: ADME, Canis lupus familiaris, Microsome; procedure, shortened: as §1
[19] = Half life in Beagle dog at 3 mg/kg, iv; type: ADME, organism-based, Canis lupus familiaris; design: dose 3 mg/kg, route intravenous; details: in vivo; procedure, shortened: as §4
Canis familiaris [20] = assay: Antiarrhythmic activity in Beagle dog atrial/ventricular tachypacing model assessed as decrease in atrial fibrillation at 3 mg/kg, po; type: functional, Canis lupus familiaris, Heart; design: scale not given: the % may be the effect or the level left
[21] = target: Potassium voltage-gated channel subfamily A member 3 (Homo sapiens, UniProt P22001); assay: Inhibition of Kv1.3 expressed in CHO cells by patch-clamp technique; type: cell-based; procedure, shortened: as §5
Sequence of Potassium voltage-gated channel subfamily A member 3 (P22001 whole entry): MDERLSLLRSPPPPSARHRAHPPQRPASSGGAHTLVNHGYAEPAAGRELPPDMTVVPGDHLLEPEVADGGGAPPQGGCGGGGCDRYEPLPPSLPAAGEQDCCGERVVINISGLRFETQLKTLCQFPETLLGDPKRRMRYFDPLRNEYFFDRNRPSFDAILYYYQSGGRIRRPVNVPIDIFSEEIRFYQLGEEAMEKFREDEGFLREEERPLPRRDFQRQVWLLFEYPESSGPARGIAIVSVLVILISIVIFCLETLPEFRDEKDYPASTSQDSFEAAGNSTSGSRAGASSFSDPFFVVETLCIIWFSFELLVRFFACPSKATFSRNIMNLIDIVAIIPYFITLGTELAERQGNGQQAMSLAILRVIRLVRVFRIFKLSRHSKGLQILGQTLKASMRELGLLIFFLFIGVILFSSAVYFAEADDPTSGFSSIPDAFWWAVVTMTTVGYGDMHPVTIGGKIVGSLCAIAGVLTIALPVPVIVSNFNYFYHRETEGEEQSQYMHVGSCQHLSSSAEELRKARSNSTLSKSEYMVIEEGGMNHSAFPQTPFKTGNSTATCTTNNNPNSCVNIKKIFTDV

Canis familiaris [22] = assay: Plasma concentration in Beagle dog at 1.9 mg/kg, iv; type: ADME, organism-based, Canis lupus familiaris; design: dose 1.9 mg/kg, route intravenous; details: in vivo
[23] = target: Voltage-dependent L-type calcium channel subunit alpha-1C (Homo sapiens, UniProt Q13936); assay: Inhibition of Cav1.2 expressed in HEK cells by patch-clamp technique
Cytochrome P450 2C9 = Cytochrome P450 2C9 (Homo sapiens, UniProt P11712); assay: Inhibition of CYP2C9 in human liver microsomes; type: ADME, Microsome; procedure, shortened: as §6
Sequence of Cytochrome P450 2C9 (P11712 whole entry): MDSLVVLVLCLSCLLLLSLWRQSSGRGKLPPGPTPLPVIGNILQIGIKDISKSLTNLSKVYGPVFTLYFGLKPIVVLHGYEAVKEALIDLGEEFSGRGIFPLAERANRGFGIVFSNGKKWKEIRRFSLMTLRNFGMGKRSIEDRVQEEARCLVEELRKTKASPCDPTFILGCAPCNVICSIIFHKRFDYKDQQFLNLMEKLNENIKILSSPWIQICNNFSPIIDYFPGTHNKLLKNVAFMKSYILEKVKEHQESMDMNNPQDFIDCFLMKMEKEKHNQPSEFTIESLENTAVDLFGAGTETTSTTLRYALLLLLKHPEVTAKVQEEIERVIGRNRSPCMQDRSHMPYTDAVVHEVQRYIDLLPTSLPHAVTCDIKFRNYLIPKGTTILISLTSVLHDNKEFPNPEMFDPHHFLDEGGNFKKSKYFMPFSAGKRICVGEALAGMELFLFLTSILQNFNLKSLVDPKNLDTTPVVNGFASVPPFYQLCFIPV

Canis familiaris [24] = assay: Antiarrhythmic activity in Beagle dog atrial/ventricular tachypacing model assessed as decrease in total atrial fibrillation at 3 mg/kg, po; type: functional, Canis lupus familiaris, Heart; design: scale not given: the % may be the effect or the level left
[25] = target: Sodium channel protein type 5 subunit alpha (Homo sapiens, UniProt Q14524); assay: Inhibition of Nav1.5 expressed in CHO cells by patch-clamp technique; type: cell-based; procedure, shortened: as §5
[26] = Cmax in Beagle dog at 3 mg/kg, po; type: ADME, organism-based, Canis lupus familiaris; design: dose 3 mg/kg, route oral; details: in vivo; procedure, shortened: as §3
Cytochrome P450 3A4 = Cytochrome P450 3A4 (Homo sapiens, UniProt P08684); assay: Inhibition of CYP3A4 in human liver microsomes; type: ADME, Microsome; procedure, shortened: as §6
Sequence of Cytochrome P450 3A4 (P08684 whole entry): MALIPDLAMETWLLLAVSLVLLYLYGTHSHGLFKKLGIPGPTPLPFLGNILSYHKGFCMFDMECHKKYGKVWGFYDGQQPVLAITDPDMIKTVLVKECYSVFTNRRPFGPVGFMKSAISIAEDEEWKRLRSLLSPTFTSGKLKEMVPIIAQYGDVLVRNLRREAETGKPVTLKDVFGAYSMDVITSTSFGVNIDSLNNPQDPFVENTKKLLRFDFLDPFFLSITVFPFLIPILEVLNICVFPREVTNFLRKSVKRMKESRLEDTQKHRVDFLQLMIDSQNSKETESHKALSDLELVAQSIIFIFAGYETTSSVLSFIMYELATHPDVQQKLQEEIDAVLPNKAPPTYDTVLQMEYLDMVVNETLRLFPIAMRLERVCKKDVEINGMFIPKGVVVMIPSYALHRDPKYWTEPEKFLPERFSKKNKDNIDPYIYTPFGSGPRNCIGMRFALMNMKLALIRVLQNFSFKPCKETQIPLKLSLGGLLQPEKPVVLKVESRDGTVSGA

[27] = AUC in Beagle dog at 3 mg/kg, iv; type: ADME, organism-based, Canis lupus familiaris; design: dose 3 mg/kg, route intravenous; details: plasma; procedure, shortened: as §4
[28] = target: Potassium voltage-gated channel subfamily A member 1 (Homo sapiens, UniProt Q09470); assay: Inhibition of Kv1.1 expressed in CHO cells by patch-clamp technique; type: cell-based; procedure, shortened: as §5
Sequence of Potassium voltage-gated channel subfamily A member 1 (Q09470 whole entry): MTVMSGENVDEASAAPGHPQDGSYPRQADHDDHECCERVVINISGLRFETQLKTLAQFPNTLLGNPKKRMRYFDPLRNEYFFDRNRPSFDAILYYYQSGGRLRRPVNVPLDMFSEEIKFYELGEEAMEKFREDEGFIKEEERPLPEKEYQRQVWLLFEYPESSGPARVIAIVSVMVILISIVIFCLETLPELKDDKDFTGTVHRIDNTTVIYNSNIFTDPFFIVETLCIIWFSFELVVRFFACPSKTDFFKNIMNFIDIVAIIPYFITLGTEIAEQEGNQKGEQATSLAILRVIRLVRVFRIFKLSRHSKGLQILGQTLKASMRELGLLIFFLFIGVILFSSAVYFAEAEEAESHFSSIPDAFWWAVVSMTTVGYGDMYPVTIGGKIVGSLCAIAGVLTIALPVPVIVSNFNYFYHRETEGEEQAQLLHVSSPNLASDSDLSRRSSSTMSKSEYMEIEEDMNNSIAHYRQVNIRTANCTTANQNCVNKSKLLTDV

Canis familiaris [29] = species on record: Canis familiaris; assay: Antiarrhythmic activity in Beagle dog prolongation of atrial effective refractory period at steady state plasma concentrations of 4.6 uM; type: functional, Canis lupus familiaris, Heart
[30] = target: Voltage-dependent L-type calcium channel subunit alpha-1D (Homo sapiens, UniProt Q01668); assay: Inhibition of Cav1.3 expressed in HEK cells by patch-clamp technique

Sequence of CYP3A4 (P08684 whole entry): as the sequence (P08684 whole entry) above

## COc1ccc(CCN2C(=O)N(NS(=O)(=O)Cc3cccnc3)C[C@@H]2c2ccc(OC)cc2)cc1
CYP3A4
  inhibition at 3 µM: 90%
[1]
  solubility: 23 µg/mL (≈ 46.3 µM)
[2]
  IC50: 0.6 µM
[3]
  half-life: 3 min

## COc1ccc(CCN2C(=O)N(NS(C)(=O)=O)C[C@@H]2c2ccc(OC)cc2)cc1
CYP3A4
  inhibition at 3 µM: 50%
[4]
  IC50: 26.7 µM
[1]
  solubility: 100 µg/mL (≈ 238 µM)
[2]
  IC50: 0.33 µM
[3]
  half-life: 16 min

## COc1ccc(CCN2C(=O)N(NS(C)(=O)=O)C[C@H]2c2ccc(OC)cc2)cc1
CYP3A4
  inhibition at 3 µM: 45%
[5]
  Papp B→A: 39 ×10⁻⁶ cm/s
[6]
  AUC: 1990 ng·h/mL
Canis familiaris [7]
  Activity: 17%
Canis familiaris [8]
  Activity: 63%
[9]
  clearance: 23 mL/min/kg
[4]
  IC50: 15.1 µM
[10]
  IC50: 3.87 µM
[11]
  Papp A→B: 40 ×10⁻⁶ cm/s
[12]
  bioavailability: 82%
Cytochrome P450 2D6
  IC50: 180 µM
[13]
  fraction unbound: 0.1
[1]
  solubility: 65 µg/mL (≈ 155 µM)
[14]
  Vd: 2.2 L/kg
[15]
  half-life: 102 min
[16]
  Tmax: 60 min
Canis familiaris [17]
  concentration: 23 µM
[18]
  half-life: 11 min
[19]
  half-life: 72 min
Canis familiaris [20]
  Activity: 55%
[21]
  IC50: 1.41 µM
Canis familiaris [22]
  concentration: 4.6 µM
[2]
  IC50: 0.48 µM
[3]
  half-life: 30 min
[23]
  IC50: > 30 µM
Cytochrome P450 2C9
  IC50: 47 µM
Canis familiaris [24]
  Activity: 52%
[25]
  IC50: > 30 µM
[26]
  Cmax: 469 ng/mL
Cytochrome P450 3A4
  IC50: 37 µM
[27]
  AUC: 2410 ng·h/mL
[28]
  IC50: 2.66 µM
Canis familiaris [29]
  Activity: 12%
[30]
  IC50: 23.4 µM

## COc1ccc(CCN2C(=O)N(NS(=O)(=O)Cc3ccccc3)C[C@@H]2c2ccc(OC)cc2)cc1
CYP3A4
  inhibition at 3 µM: 82%
[4]
  IC50: 4.4 µM
[1]
  solubility: 1 µg/mL (≈ 2.02 µM)
[2]
  IC50: 0.34 µM
[3]
  half-life: 3 min

## COc1ccc(CCCN2C(=O)N(NS(C)(=O)=O)C[C@H]2c2ccc(OC)cc2)cc1
CYP3A4
  inhibition at 3 µM: 50%
[4]
  IC50: 14.3 µM
[1]
  solubility: 15 µg/mL (≈ 34.6 µM)
[2]
  IC50: 0.56 µM
[3]
  half-life: 12 min

## CCOc1ccc(CCN2C(=O)N(NS(C)(=O)=O)C[C@@H]2c2ccc(OC)cc2)cc1
CYP3A4
  inhibition at 3 µM: 4%
[1]
  solubility: 43 µg/mL (≈ 99.2 µM)
[2]
  IC50: 0.77 µM
[3]
  half-life: 17 min

## COc1ccc(CCN2C(=O)N(NS(=O)(=O)CC#N)C[C@@H]2c2ccc(OC)cc2)cc1
CYP3A4
  inhibition at 3 µM: 7%
[4]
  IC50: 33 µM
[1]
  solubility: 100 µg/mL (≈ 225 µM)
[2]
  IC50: 0.23 µM
[3]
  half-life: 21 min

## COc1ccc(CCN2C(=O)N(NS(=O)(=O)CF)C[C@@H]2c2ccc(OC)cc2)cc1
CYP3A4
  inhibition at 3 µM: 0%
[4]
  IC50: 28.3 µM
[1]
  solubility: 100 µg/mL (≈ 229 µM)
[2]
  IC50: 0.9 µM
[3]
  half-life: 13 min
